Measured values as given in ChEMBL document CHEMBL1147184, “Design and synthesis of long-acting inhibitors of dipeptidyl peptidase IV” (Bioorg Med Chem, 2007).
Activity calls are given as the source filed them. No cut-off for these calls is given here.

Columns and labels:
Rattus norvegicus [1] = test: Ex vivo inhibition of DPP4 in Sprague-Dawley rat plasma at 1 mg/kg, po after 6 hrs; format: functional
Procedure, shortened: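 Male SD rats, 6–7 weeks old, fasted at least 8 h, given a single oral dose of 1 mg/kg in 0.5% methylcellulose. Jugular blood taken before dosing and up to 10 h after. Plasma mixed 1:1 with 60 µM Gly-Pro-AMC. Initial rate taken from AMC fluorescence (ex 355/em 460 nm) at 37 °C. Percent inhibition calculated against basal activity.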

Rattus norvegicus [2] = species: Rattus norvegicus; test: animal or person; details: Sprague-Dawley, Plasma, po, 10 h, read-out: Inhibition
[3] = Oral bioavailability in Sprague-Dawley rat at 1 mg/5 ml/kg, po; format: ADME, organism-based; details: in vivo, 1 mg/kg
Procedure, shortened: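 Male SD rats, 5–7 weeks old, fasted 24 h, n = 3 per route. Oral dose 1 mg/5 mL/kg in 0.5% methylcellulose. Slow iv bolus of 0.3 mg/2 mL/kg in saline via jugular vein. Jugular blood sampled from 0 to 24 h; plasma analysed by LC/MS/MS. F = (AUCpo/Dpo)/(AUCiv/Div) × 100.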

[4] = Stability in Tris buffer at pH 7.4; format: physicochemical
Procedure, shortened: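 Compound at 1 mg/mL in 100 mM Tris buffer, pH 7.4, held at room temperature. Remaining parent measured by LC/MS peak area at 0, 2, 6 and 24 h. Half-life obtained from a linear first-order fit of log(peak area/time-zero area) against time.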

[5] = target: Dipeptidyl peptidase 4 (Rattus norvegicus) (UniProt P14740); test: Inhibition of DPP4 in rat liver microsomes in presence of UDPGA; details: Microsome
[6] = Drug level in blood of Sprague-Dawley rat at 1 mg/kg, po after 0.25 hrs in absence of glucuronidase; format: ADME, organism-based; parameters: dose 1 mg/kg, route oral; details: read-out: Drug uptake
Procedure, shortened: (§1)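 Male SD rats, fasted 24 h, given a single oral dose of 1 mg/kg as a solution in 0.5% methylcellulose. Blood drawn from the jugular vein. Plasma protein precipitated with acetonitrile, supernatant evaporated and reconstituted in mobile phase, then analysed by LC/MS/MS with no β-glucuronidase/arylsulfatase step.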

[7] = Oral bioavailability in Sprague-Dawley rat at 10 mg/5 ml/kg, po; format: ADME, organism-based; details: in vivo, 10 mg/kg
Procedure, shortened: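 Male SD rats, 5–7 weeks old, fasted 24 h. Oral dose 10 mg/5 mL/kg in 0.5% methylcellulose compared with iv bolus of 0.3 mg/2 mL/kg in saline via jugular vein. Plasma sampled from 0 to 24 h and measured by LC/MS/MS. F calculated from dose-normalised AUC ratio, po over iv.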

Rattus norvegicus [8] = test: Effect on plasma glucose level in orally dosed Sprague-Dawley rat by OGTT assay; format: functional, organism-based
Procedure, shortened: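 Male SD rats (400–460 g) fasted at least 20 h. Vehicle (0.5% methylcellulose) or drug at 0.01, 0.03 or 0.1 mg/kg given po at −30 min, then oral glucose 1 g/kg at 0 min. Tail blood taken at −5, 5, 10, 15, 30, 60 and 120 min. Plasma glucose read by glucose oxidase–peroxidase dye method. Mean ± SE, n = 8; Student's t-test vs vehicle.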

[9] = Drug level in blood of Sprague-Dawley rat at 1 mg/kg, po after 6 hrs in absence of glucuronidase; format: ADME, organism-based; parameters: dose 1 mg/kg, route oral; details: read-out: Drug uptake; procedure, shortened: as §1
[10] = Drug level in blood of Sprague-Dawley rat at 1 mg/kg, po after 2 hrs in absence of glucuronidase; format: ADME, organism-based; parameters: dose 1 mg/kg, route oral; details: read-out: Drug uptake; procedure, shortened: as §1

Sequence of Dipeptidyl peptidase 4 (Rattus norvegicus) (P14740 whole entry, looked up): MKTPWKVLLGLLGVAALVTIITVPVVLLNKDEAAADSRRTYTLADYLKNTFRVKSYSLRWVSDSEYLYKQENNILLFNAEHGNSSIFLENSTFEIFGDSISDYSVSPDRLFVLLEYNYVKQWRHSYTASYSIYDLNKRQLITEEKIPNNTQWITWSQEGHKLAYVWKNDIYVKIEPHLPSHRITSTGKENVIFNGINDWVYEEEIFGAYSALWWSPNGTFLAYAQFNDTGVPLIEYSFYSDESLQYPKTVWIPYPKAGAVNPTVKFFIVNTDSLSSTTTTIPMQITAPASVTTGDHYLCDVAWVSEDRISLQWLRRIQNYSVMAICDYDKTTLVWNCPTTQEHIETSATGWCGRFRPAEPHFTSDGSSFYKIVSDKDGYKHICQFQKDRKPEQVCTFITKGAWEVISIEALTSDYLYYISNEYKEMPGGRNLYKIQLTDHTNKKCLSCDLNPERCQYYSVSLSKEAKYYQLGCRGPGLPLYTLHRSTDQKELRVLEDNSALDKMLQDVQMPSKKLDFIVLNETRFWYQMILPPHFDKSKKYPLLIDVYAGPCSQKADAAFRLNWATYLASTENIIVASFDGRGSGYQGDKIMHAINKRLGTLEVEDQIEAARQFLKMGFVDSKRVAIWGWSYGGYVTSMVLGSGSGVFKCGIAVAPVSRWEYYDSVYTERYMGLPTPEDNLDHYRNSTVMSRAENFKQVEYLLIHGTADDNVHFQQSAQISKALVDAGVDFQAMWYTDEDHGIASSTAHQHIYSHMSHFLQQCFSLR

half-life [4]	Structure (SMILES)	inhibition in vivo at 1 mg/kg (Rattus norvegicus [1])	further results
–	N#C[C@@H]1CCCN1C(=O)[C@@H]1C[C@H](c2ccccc2)CN1	60%	–
–	CC(C)C[C@@H]1CN[C@H](C(=O)N2CCC[C@H]2C#N)C1	40%	–
–	CCC[C@@H]1CN[C@H](C(=O)N2CCC[C@H]2C#N)C1	50%	–
–	CCOc1cc(O)cc(OCC)c1[C@@H]1CN[C@H](C(=O)N2CCC[C@H]2C#N)C1	79%	inhibition in vivo at 1 mg/kg (Rattus norvegicus [2]): 50%
31 h	Cc1cc(O)cc(C)c1[C@@H]1CN[C@H](C(=O)N2CCC[C@H]2C#N)C1	88%	bioavailability [3]: 3%; inhibition in vivo at 1 mg/kg (Rattus norvegicus [2]): 57%
–	Cc1cccc(C)c1[C@@H]1CN[C@H](C(=O)N2CCC[C@H]2C#N)C1	91%	–
–	C=CC[C@@H]1CN[C@H](C(=O)N2CCC[C@H]2C#N)C1	38%	–
20 h	N#C[C@@H]1CCCN1C(=O)[C@@H]1C[C@H](c2cccc(O)c2)CN1	77%	–
–	N#C[C@@H]1CCCN1C(=O)[C@@H]1C[C@@H](c2ccccc2)CN1	17%	–
21 h	N#C[C@@H]1CCCN1C(=O)[C@@H]1C[C@H](c2ccc(O)cc2)CN1	85%	–
–	COc1c(O)ccc(C)c1[C@@H]1CN[C@H](C(=O)N2CCC[C@H]2C#N)C1	94%	bioavailability [3]: 2%; inhibition in vivo at 1 mg/kg (Rattus norvegicus [2]): 86%
–	N#C[C@@H]1CCCN1C(=O)[C@@H]1C[C@H](C2CCCCC2)CN1	38%	–
49 h	COc1cc(O)cc(C)c1[C@@H]1CN[C@H](C(=O)N2CCC[C@H]2C#N)C1	90%	inhibition in vivo at 1 mg/kg (Rattus norvegicus [2]): 73%; Activity [5]: Active; concentration at 0.25 h [6]: 0.49 ng/mL; bioavailability [7]: 0.1%
–	C=C(C)C[C@@H]1CN[C@H](C(=O)N2CCC[C@H]2C#N)C1	27%	–
–	N#C[C@@H]1CCCN1C(=O)[C@@H]1CCCN1	20%	–
–	N#C[C@@H]1CCCN1C(=O)[C@@H]1C[C@H](C2C3CC4CC(C3)CC2C4)CN1 (stereo not given in full)	47%	–
40 h	Cc1cc(C)c([C@@H]2CN[C@H](C(=O)N3CCC[C@H]3C#N)C2)c(C)c1O	39%	concentration at 6 h [9]: 0.95 ng/mL; concentration at 0.25 h [6]: 9.7 ng/mL; concentration at 2 h [10]: 0.65 ng/mL
59 h	COc1cc(O)cc(OC)c1[C@@H]1CN[C@H](C(=O)N2CCC[C@H]2C#N)C1	81%	inhibition in vivo at 1 mg/kg (Rattus norvegicus [2]): 66%
39 h	CCc1cc(O)cc(C)c1[C@@H]1CN[C@H](C(=O)N2CCC[C@H]2C#N)C1	86%	–
3.2 h	N#C[C@@H]1CCCN1C(=O)[C@@H]1C[C@H](c2ccccc2O)CN1	43%	–

Structure (SMILES)	half-life [4]	inhibition in vivo at 1 mg/kg (Rattus norvegicus [1])	further results
Cc1ccc(O)c(C)c1[C@@H]1CN[C@H](C(=O)N2CCC[C@H]2C#N)C1	65 h	95%	inhibition in vivo at 1 mg/kg (Rattus norvegicus [2]): 83%; Activity (Rattus norvegicus [8]): Dose-dependent effect
